Screening results as filed in PubChem.
Sampled rows, rich in hits. Any-hit rate of the full collection: about 3.8%.
RGS4 pot: RGS4 potentiation or activation; 310,000 tested, 0.92% active; HEK293 M3R/inducible RGS4, carbachol calcium flux Fluo4; stronger effect = lower value; B-score at 10 µM; AID 463111;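 active means B-score of the integrated calcium signal more than 4 SD below the library mean, with starting fluorescence not abnormally high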;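 further: negative B-score means reduced calcium response which marks RGS4 activation or potentiation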
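Material: M3R-expressing HEK293 line, RGS4 induced by doxycycline | Schedule: Overnight RGS4 induction, 30 min dye load 37 °C, 20 min compound RT | Measured by: Fluo4 fluorescence kinetic imaging of calcium | Read-out: Integrated calcium ratio converted to B score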
MrgX1 ag: activates human MrgX1 receptor signaling; B-score at 10 µM; MrgX1-HEK293 cells, Fluo-4 calcium fluorescence, agonist mode; stronger effect = higher value; 310,000 tested, 0.44% active; Q96LB2;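 active means calcium response B-score plate-corrected fluorescence ratio at least 3 library SD, with starting fluorescence B-score inside 5 SD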
Target sequence (Q96LB2 whole entry, looked up): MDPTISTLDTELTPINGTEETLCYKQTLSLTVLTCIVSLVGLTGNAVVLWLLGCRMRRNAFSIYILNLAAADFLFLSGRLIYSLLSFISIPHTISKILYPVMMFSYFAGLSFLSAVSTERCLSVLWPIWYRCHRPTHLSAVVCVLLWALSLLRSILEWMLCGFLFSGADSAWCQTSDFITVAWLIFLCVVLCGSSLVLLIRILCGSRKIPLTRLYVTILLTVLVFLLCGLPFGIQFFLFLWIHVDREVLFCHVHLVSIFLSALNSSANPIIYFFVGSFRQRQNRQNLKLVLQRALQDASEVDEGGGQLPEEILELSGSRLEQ
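Assay system: MrgX1-expressing HEK293 cells / Amount: fifteen thousand cells per well / Doses: test compound in the initial addition of three / Timing: cells plated overnight, dye loaded 0.5 h 37 °C, 0.5 h room temperature / Technique: kinetic calcium dye fluorescence, Fluo-4 NW / Control set: positive and negative controls per plate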
MrgX1 PAM: allosterically activates human MrgX1 receptor signaling; Q96LB2; MrgX1-HEK293, Fluo-4 calcium flux, FDSS; stronger effect = higher value; B-score at 10 µM; 310,000 tested, 0.63% active; AID 588675;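 active means plate-corrected calcium response at least 3 library SD above typical, normal starting fluorescence, not activating the receptor alone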;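 further: compound read alongside a low EC10 to EC30 dose of BAM8-22 agonist; peak minus trough fluorescence over baseline measured at the second addition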
RGS4 inh: human RGS4 inhibition; AID 463165; HEK293 M3R/RGS4 inducible, Fluo-4 calcium flux; stronger effect = higher value; triggered by carbachol at its EC20; B-score at 10 µM; 310,000 tested, 0.45% active;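 active means B-score, a plate-corrected calcium signal, over three deviations above library mean, with baseline fluorescence within five deviations of library mean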;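 further: RGS4 expression induced by doxycycline in cells with stable M3 receptor; B-score is computed from the integrated fluorescence ratio over baseline after carbachol; higher B-score means a larger calcium signal and so more RGS4 inhibition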
Target sequence (P49798 whole entry, looked up): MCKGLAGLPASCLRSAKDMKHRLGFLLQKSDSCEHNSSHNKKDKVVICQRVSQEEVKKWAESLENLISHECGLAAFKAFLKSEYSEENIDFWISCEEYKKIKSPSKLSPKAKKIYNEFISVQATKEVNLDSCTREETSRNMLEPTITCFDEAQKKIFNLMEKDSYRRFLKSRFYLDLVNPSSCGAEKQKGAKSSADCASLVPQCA
MrgX1 antagonist: human MrgX1 receptor antagonism, primary screen. Q96LB2. MRGX1-HEK293 calcium flux, Fluo-4, BAM8-22 antagonism; stronger effect = lower value. B-score at 10 µM. 310,000 tested, 1.3% active;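 active means calcium-response B-score plate-corrected more than 3 library SD below zero, starting fluorescence within 5 deviations, no agonist response on first addition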;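 further: peak minus trough fluorescence over baseline after final BAM8-22 challenge near maximal dose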
Hep lipid drop: hepatic lipid droplet formation modulation; AML12 mouse hepatocytes, oleate lipid droplets, BODIPY imaging; inhibition, % at 6.5 µM; 240,000 tested, 0.4% active; AID 1656;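 active means lipid droplet intensity inhibited by at least 50%, with more than 500 cells counted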
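Material – mouse AML12 hepatocyte cell line, fixed after treatment · Compound dosing – one dose, 6.5 µM compound · Times – compound with oleate, overnight · Measured by – Image-based BODIPY and DAPI two-channel analysis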
* hit, by the source's call; i = inactive; . = no result shown.

SMILES | RGS4 pot | MrgX1 ag | MrgX1 PAM | RGS4 inh | MrgX1 antagonist | Hep lipid drop
COc1ccc(Nc2nc(-c3cccs3)nc3ccccc23)cc1S(=O)(=O)N1CCOCC1 | -7.3* | i | i | i | i | .
CCOc1ccc(C(=O)OCn2nnc3ccccc3c2=O)cc1OC | i | i | i | i | -7.6* | .
CC1=N/C(=C\c2ccc([N+](=O)[O-])cc2)C(=O)N1c1ccc(F)cc1F | i | i | 17* | i | i | 9
O=C(Cn1cnc2ccccc2c1=O)c1cccs1 | i | i | i | i | i | -1
O=C(Cc1cccc(C(F)(F)F)c1)OCN1C(=O)c2ccccc2C1=O | i | i | i | i | i | 6
Clc1ccc(CNc2ccc(CNc3ncn[nH]3)cc2)c(Cl)c1 | i | i | i | i | i | -4
Cc1ccc(C)c(N(CC(=O)N2CCCCCC2)S(C)(=O)=O)c1 | i | i | i | i | i | 0
O=C(O)C(Cc1cn[nH]n1)=NO | i | i | i | i | i | 6
Cc1cccc(-n2nc(C(=O)c3ccco3)cc(-c3nc4ccccc4[nH]3)c2=N)c1 | -8.1* | i | i | i | i | -2
C#CCN1C(=O)C(O)(CC(=O)/C=C/C=C/c2ccccc2)c2ccccc21 (configuration not stated) | i | i | 6.7* | i | i | 3
CN(C)c1ccc(N=C/C=C2\N(C)c3ccccc3C2(C)C)cc1 | i | i | 7.2* | i | i | .
Cc1cc(C)cc(C(=O)NC(CC(N)=O)c2ccc(NC3CCCCC3)c([N+](=O)[O-])c2)c1 (configuration not stated) | i | i | i | i | i | 24
Cc1ccc(C2(c3noc(CN4CCC(c5ccncc5)CC4)n3)CCCC2)cc1 | i | i | i | i | i | -11
CC(=O)Oc1ccc(N2C(=O)C3C(C2=O)C(C(=O)c2ccc(Cl)cc2)N2CCCC32)cc1 (configuration not stated) | i | 30* | i | i | i | 2
Cc1cccn2c(=O)c(/C=C(\C#N)S(=O)(=O)c3ccccc3)c(N3CCN(Cc4ccccc4)CC3)nc12 | -7.2* | i | i | i | i | -6
O=C(NC(C(=O)N/N=C/c1ccncc1)c1n[nH]c(=O)c2ccccc12)c1ccccc1 (configuration not stated) | i | i | i | i | i | -2
CC1(C#CC[N+]2(C)CCCCC2)CCC2C(O1)c1ccccc1OC2(C)C (configuration not stated) | -7* | i | i | i | i | -5
Cc1ccc(C)c(NC(=O)C2CCCN2/C=C/C(=O)C(F)(F)F)c1 (configuration not stated) | i | i | i | i | i | -16
Cc1ccc2nc(N(CCCN(C)C)C(=O)c3ccc(S(=O)(=O)N4CCc5ccccc5C4)cc3)sc2c1 | -7.8* | i | i | i | i | 2
Cc1c(-n2cc(C(=O)c3cc(Cl)ccc3O)cc(C#N)c2=O)c(=O)n(-c2ccccc2)n1C | i | i | 7.8* | i | i | .
C=CCN(C)CC/C=C1\c2ccccc2CSc2ccccc21 | -11* | i | i | i | i | -4
O=C(CSc1nc2ccccc2s1)NCc1cc([N+](=O)[O-])ccc1O | i | i | i | i | i | .
CCCCNc1c(-c2ccc(SC(C)CC)cc2)nc2ccccn12 (configuration not stated) | -7.5* | i | i | i | i | .
Fc1ccccc1N1CCN(c2cnc3ccccc3n2)CC1 | i | i | i | i | i | 4
Cc1ccc(C(=O)Nc2nnc(S(=O)(=O)N3CCC(C)CC3)s2)cc1 | i | i | i | i | -6.4* | -9
SMILES | RGS4 pot | MrgX1 ag | MrgX1 PAM | RGS4 inh | MrgX1 antagonist | Hep lipid drop
NC(=O)C1CCN(c2cc(Cl)nc(N)n2)CC1 | i | i | i | i | i | -4
CCOc1ccc(CNC(=O)C2CCN(c3nn4c(=O)cc(C)nc4s3)CC2)cc1 | i | i | i | i | i | -10
COc1cc(C(=O)NCCOc2cc(C)ccc2C(C)C)cc(OC)c1OC | i | i | i | i | -4.7* | .
CCCOc1ccc(C(=O)NNC(=S)NC(=O)c2cc(-c3ccc(Cl)cc3)nc3ccccc23)cc1 | -9* | i | i | i | i | .
Cn1nc(C(=O)NCc2ccccc2)c2ccccc2c1=O | i | i | i | i | i | -1
CCC(C)(C)NC(=O)/C=C/c1cnc2ccccc2n1 | i | i | i | i | -4.7* | 4
O=C(OCCCOC(=O)c1ccc(O)cc1)c1ccc(O)cc1 | i | i | i | i | i | 31
CC(=O)NC(c1ccc(C(C)C)cc1)c1c(O)ccc2ccccc12 (configuration not stated) | i | i | i | i | i | .
CSc1nc2ccc(S(=O)(=O)N(C)C)cc2s1 | i | i | i | i | i | -1
Cc1ccc2c(c1)N(C(=O)CSc1nncn1C)C(C)(C)c1ssc(=S)c1-2 | -8.7* | i | i | i | i | .
CCc1cccc2c(C(=O)CN3C(=O)NC4(CCc5ccccc54)C3=O)c[nH]c12 (configuration not stated) | i | i | i | i | i | .
CN1C(=O)[C@H]2[C@@H](C3CC3)N3C(=O)CN(CCO)C(=O)[C@@]3(Cc3ccccc3)[C@H]2C1=O | i | i | i | i | i | 3
CC(CN1CCOCC1)OC(=O)c1cccc(Cl)c1 (configuration not stated) | i | i | i | i | i | 0
COC(=O)c1ccccc1NC(=O)CSc1nnc(-c2cccnc2)n1N | i | i | i | i | i | 0
CCCCNC(=O)c1sc(=S)n2c1[nH]c(=O)c1ccccc12 | i | 63* | i | i | i | .
CCOC(=O)N1CCN(Cc2cc(=O)oc3cc4c(cc23)CCC4)CC1 | i | 33* | i | i | i | .
CCN(CC)S(=O)(=O)c1ccc(C2=NOC3(C2)N(C)c2ccccc2C3(C)C)cc1 (configuration not stated) | -8.4* | i | i | i | i | -35
CC(=O)O[C@]1(C(C)=O)CC[C@H]2[C@@H]3C=CC4=CC(=O)C=C[C@]4(C)[C@H]3CC[C@@]21C | i | i | i | i | i | -18
CN(C)S(=O)(=O)c1cccc(C(=O)NCCCn2ccnc2)c1 | i | i | i | i | i | 8
